In general, GI50 refers to the concentration giving 50% growth inhibition. A lower GI50 goes with greater sensitivity of the cells.

Results on 14 compounds are retold here after ChEMBL document CHEMBL3872228, “A new scaffold of topoisomerase I inhibitors: Design, synthesis and biological evaluation” (2016).

Experiment [1] in a line: Growth inhibition of human H460 cells after 72 hrs by trypan blue assay. It is filed as functional. To be noted: NCI-H460, 72 h. The gist of the method: (§1)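 Medium: HeLa in F-12 [HAM]; H460 and MSTO-211H in RPMI 1640 plus Hepes, pyruvate and glucose. All media contained 10% heat-inactivated FCS and antibiotics; 37°C, 5% CO2. 3–4 × 10^4 cells/well grew 24 h, then test agents were added at various concentrations for 72 h. Viability by trypan blue; GI50 = concentration giving 50% reduction in cell number vs control.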

Experiment [2] can be described thus: Growth inhibition of human MSTO-211H cells after 72 hrs by trypan blue assay. It is filed as functional. The gist of the method: as §1
Experiment [3] can be described thus: Growth inhibition of human HeLa cells after 72 hrs by trypan blue assay. The format is functional. The gist of the method: as §1
Experiment [4] is described as follows: Binding affinity to DNA (unknown origin) assessed as induction of negative LD signal at 260 nm at 1.2 x 10^-5 M by linear flow dichroism method. The note with it: in the assay text read “380 to 520 nm” for “260 nm”. The gist of the method:
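Linear flow dichroism: aqueous DNA solutions at 1.9 × 10^-3 M in ETN buffer (10 mM TRIS, 1 mM EDTA, pH 7.0, 0.01 M NaCl); spectra recorded at 25°C at [drug]/[DNA] ratios of 0 and 0.08.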

The target of experiment [5] is T1, DNA topoisomerase 1 (Homo sapiens) (UniProt P11387).
T1 sequence (whole entry): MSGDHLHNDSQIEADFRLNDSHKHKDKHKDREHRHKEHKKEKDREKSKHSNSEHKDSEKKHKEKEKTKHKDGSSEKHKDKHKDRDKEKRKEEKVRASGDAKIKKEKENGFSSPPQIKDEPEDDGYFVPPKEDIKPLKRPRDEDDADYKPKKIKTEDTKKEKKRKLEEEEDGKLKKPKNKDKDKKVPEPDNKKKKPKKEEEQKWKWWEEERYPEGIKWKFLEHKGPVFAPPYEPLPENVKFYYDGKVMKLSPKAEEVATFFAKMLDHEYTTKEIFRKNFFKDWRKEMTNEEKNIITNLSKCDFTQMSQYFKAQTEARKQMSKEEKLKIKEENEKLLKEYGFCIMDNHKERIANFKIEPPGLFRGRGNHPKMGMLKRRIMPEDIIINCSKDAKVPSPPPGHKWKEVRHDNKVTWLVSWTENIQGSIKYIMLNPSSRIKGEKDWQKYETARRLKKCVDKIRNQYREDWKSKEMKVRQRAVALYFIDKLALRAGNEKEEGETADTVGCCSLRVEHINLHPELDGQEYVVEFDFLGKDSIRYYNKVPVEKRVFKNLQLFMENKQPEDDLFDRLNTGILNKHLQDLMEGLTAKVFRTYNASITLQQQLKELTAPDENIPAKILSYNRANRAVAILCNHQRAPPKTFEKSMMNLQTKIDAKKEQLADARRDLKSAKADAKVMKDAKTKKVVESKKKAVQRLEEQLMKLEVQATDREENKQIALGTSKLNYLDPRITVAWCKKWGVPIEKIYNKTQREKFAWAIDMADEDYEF
Kind of experiment: Inhibition of human recombinant topoisomerase 1 catalytic activity assessed as decrease in relaxation of supercoiled pBR322 DNA at 100 uM after 60 mins by agarose gel electrophoresis. The gist of the method: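 Supercoiled pBR322 plasmid (0.25 µg) with 2U human recombinant topoisomerase I plus test compound, 60 min at 37 °C. Stopped with SDS stop buffer and proteinase K (50 µg/mL), a further 30 min at 37 °C. Run on 1% agarose; post-stained with ethidium bromide 1 µg/mL in TAE and imaged under UV.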

The target of experiment [6] is T1, DNA topoisomerase 1 (Homo sapiens). Put plainly: Poison activity at human recombinant topoisomerase 1 assessed as enzyme-supercoiled pBR322 DNA cleavable complex at 500 uM after 60 mins by agarose gel electrophoresis.
The target is the same in experiment [7]. Put plainly: Poison activity at human recombinant topoisomerase 1 assessed as enzyme-supercoiled pBR322 DNA cleavable complex at 25 to 100 uM after 60 mins by agarose gel electrophoresis.

Calls of active or inactive are those of the source. The rule behind the calls is not given here.

As for `C=CC[C@@]12CCN(C(=O)OC(C)(C)C)[C@@H]1n1c3nc4ccc(O)cc4cc3c(=O)c3cccc2c31`, the results for the 50% growth inhibitory concentration (GI50) in experiment [1], in experiment [2] and in experiment [3] were 32.7 µM, 24.1 µM and 30.5 µM, respectively.
For `CC[C@@]1(O)C(=O)OCc2c1cc1n(c2=O)Cc2cc3ccccc3nc2-1` [CAMPTOTHECIN] the same measures were 0.002 µM, 0.0021 µM and 0.0054 µM.
As for `C=CC[C@@]12CCN[C@@H]1n1c3nc4ccc(OC)cc4cc3c(=O)c3cccc2c31`, the 50% growth inhibitory concentration (GI50) in experiment [1] is 8.9 µM; in experiment [2], 7.8 µM; in experiment [3] it was 14.8 µM. Besides, the outcome in experiment [4] and in experiment [6] was Active. Moreover, the inhibition result in experiment [5] is “Active”.
For `C=CC[C@@]12CCN[C@@H]1n1c3nc4ccccc4cc3c(=O)c3cccc2c31`, the GI50 was found to be 14.4 µM in experiment [1], 13 µM in experiment [2] and 16.5 µM in experiment [3].
For `C=CC[C@@]12CCN[C@@H]1n1c3nc4ccccc4cc3c(=O)c3cc(OC)cc2c31` the same measures were 32.2 µM, 14.4 µM and 30.7 µM.
For `C=CC[C@@]12CCN[C@@H]1n1c3nc4ccc(O)cc4cc3c(=O)c3cc(O)cc2c31` the same measures were 4.8 µM, 7 µM and 15.3 µM.
The like results for `C=CC[C@@]12CCN[C@@H]1n1c3nc4ccc(OC)cc4cc3c(=O)c3cc(OC)cc2c31` were, in that order, 18.6 µM, 13.5 µM and 16.6 µM.
`C=CC[C@@]12CCN(C)[C@@H]1n1c3nc4ccc(OC)cc4cc3c(=O)c3cc(OC)cc2c31`: the GI50 in experiment [1] turned out to be 50 µM; in experiment [2] it was 34.2 µM; in experiment [3], 18.3 µM.
For `CN(C)Cc1c(O)ccc2nc3c(cc12)c(=O)c1cccc2c1n3[C@H]1N(C(=O)OC(C)(C)C)CC[C@@]21CCO` the same measures were 16.4 µM, 20 µM and 13 µM.
For `C=CC[C@@]12CCN[C@@H]1n1c3nc4ccc(O)cc4cc3c(=O)c3cccc2c31` the same measures were more than 50 µM, 18.7 µM and 19 µM.
With `COc1ccc2nc3c(cc2c1)c(=O)c1cccc2c1n3[C@H]1NCC[C@@]21CCO`, the values for the GI50 in experiment [1], in experiment [2] and in experiment [3] were 0.85 µM, 1.9 µM and 1.4 µM, respectively. For the same compound, the outcome in experiment [4] and in experiment [7] was Active. In experiment [5], the inhibition result was “Active”.
In the case of `C=CC[C@@]12CCN[C@@H]1n1c3nc4ccc(O)c(CN(C)C)c4cc3c(=O)c3cccc2c31`, the GI50 is 26.2 µM in experiment [1], 29.1 µM in experiment [2] and 29.3 µM in experiment [3].
For `CC(C)(C)OC(=O)N1CC[C@@]2(CCO)c3cccc4c(=O)c5cc6cc(O)ccc6nc5n(c34)[C@@H]12` the same measures were 26.8 µM, 13.7 µM and 13 µM.
For `C=CC[C@@]12CCN(C(=O)OC(C)(C)C)[C@@H]1n1c3nc4ccc(O)c(CN(C)C)c4cc3c(=O)c3cccc2c31` the same measures were 17.8 µM, 22.8 µM and 35.2 µM.
